Experimental data as given in ChEMBL document CHEMBL4311947, “Discovery of Novel Naphthylphenylketone and Naphthylphenylamine Derivatives as Cell Division Cycle 25B (CDC25B) Phosphatase Inhibitors: Design, Synthesis, Inhibition Mechanism, and in Vitro Efficacy against Melanoma Cell Lines” (J Med Chem, 2019).
Activity calls are given as the source filed them. The calls are words filed in the database; no cut-off is given here.

Key:
A2058 [1] = experiment: Cytotoxicity against human A2058 cells at 5 uM after 48 hrs by MTT assay; format: functional, cell-based
Method in brief: (§1)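 Cells seeded at 4×10^4/well, treated 24 h after plating with inhibitor or 0.5% (v/v) DMSO vehicle for 24, 48 or 72 h. MTT added, 3 h at 37°C under 5% CO2, formazan solubilised, absorbance at 570 nm. Viability in arbitrary units, mean ± SE of at least three independent experiments versus control. Cells grown in DMEM/10% FBS at 37°C, 5% CO2; BJ-5ta cultured in 4:1 DMEM/Medium 199 with hygromycin B.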

[2] = molecular target: T1, M-phase inducer phosphatase 2 (Homo sapiens) (UniProt P30305); experiment: Inhibition of N-terminal His6-tagged human CDC25B (377 to 550 residues) expressed in Escherichia coli BL21(DE3) cells assessed as reduction in Vmax using OMFP as substrate by double reciprocal Lineweaver-Burk plot analysis
T1 sequence (whole entry): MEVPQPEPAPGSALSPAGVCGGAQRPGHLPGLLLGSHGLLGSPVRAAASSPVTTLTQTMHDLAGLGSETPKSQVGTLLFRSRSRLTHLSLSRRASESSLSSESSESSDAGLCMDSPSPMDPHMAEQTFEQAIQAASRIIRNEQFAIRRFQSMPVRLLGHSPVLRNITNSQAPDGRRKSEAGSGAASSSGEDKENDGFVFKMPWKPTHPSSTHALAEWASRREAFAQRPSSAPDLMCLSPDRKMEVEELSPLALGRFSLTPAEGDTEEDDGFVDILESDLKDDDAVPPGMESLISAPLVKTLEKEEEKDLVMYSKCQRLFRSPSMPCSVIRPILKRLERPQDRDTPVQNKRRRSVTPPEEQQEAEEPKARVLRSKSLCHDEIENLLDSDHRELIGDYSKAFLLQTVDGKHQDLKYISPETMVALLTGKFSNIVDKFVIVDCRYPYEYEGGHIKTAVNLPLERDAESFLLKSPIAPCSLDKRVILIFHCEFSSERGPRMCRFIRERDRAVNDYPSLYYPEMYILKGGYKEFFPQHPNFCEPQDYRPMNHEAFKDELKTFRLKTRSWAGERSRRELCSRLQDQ
Method in brief: (§2)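 Recombinant CDC25 form (15–25 nM) in 20 mM Tris-HCl pH 7.8, 0.5 mM TCEP, 1% (v/v) DMSO, with or without inhibitor. Reaction started with 0.5–25 µM OMFP; O-methylfluorescein formation followed continuously at 30°C (ex 485/em 530 nm). Initial rates (AU/min) analysed in Lineweaver-Burk plots for Vmax, KM and mechanism; Ki averaged from at least three independent experiments, only roughly estimated for mixed inhibition.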

[3] = molecular target: T2, M-phase inducer phosphatase 3 (Homo sapiens, UniProt P30307); experiment: Inhibition of N-terminal His6-tagged human CDC25C (280 to 454 residues) expressed in Escherichia coli BL21(DE3) cells using OMFP as substrate by double reciprocal Lineweaver-Burk plot analysis; method in brief: as §2
T2 sequence (P30307 whole entry): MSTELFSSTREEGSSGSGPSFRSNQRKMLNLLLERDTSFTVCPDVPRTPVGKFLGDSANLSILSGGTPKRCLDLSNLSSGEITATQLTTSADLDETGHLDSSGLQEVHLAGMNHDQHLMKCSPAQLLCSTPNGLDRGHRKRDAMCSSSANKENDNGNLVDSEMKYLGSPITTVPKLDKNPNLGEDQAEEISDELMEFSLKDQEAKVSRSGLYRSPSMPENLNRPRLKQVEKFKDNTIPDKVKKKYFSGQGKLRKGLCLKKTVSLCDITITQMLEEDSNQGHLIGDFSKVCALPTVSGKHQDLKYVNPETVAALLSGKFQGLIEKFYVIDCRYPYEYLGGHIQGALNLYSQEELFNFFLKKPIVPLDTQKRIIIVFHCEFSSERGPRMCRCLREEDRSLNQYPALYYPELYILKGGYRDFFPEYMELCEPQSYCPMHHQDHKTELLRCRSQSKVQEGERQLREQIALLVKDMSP

A-375 [4] = experiment: Induction of cell cycle arrest in human A375 cells assessed as increase in accumulation at G2/M phase at 10 uM after 8 hrs by propidium iodide staining based flow cytometric method; format: functional
Method in brief: (§3)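 Seeded at 3×10^5 cells/well for 24 h at 37°C, then exposed to 10 µM inhibitor or 0.5% (v/v) DMSO for 8 or 16 h. Trypsin-harvested, fixed in cold 70% ethanol at -20°C for 1 h, stained 30 min at 4°C with 50 µg/mL PI in non-lysis solution. Phase distribution (sub-G1, G0/G1, S, G2/M) read by FACScan; triplicate experiments, mean ± SE.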

A-375 [5] = experiment: Induction of cell cycle arrest in human A375 cells assessed as increase in accumulation at G2/M phase at 10 uM after 16 hrs by propidium iodide staining based flow cytometric method; format: functional; method in brief: as §3
A2058 [6] = experiment: Induction of cell cycle arrest in human A2058 cells assessed as decrease in accumulation at G0/G1 phase at 10 uM after 16 hrs by propidium iodide staining based flow cytometric method; format: functional; method in brief: as §3
[7] = molecular target: T3, M-phase inducer phosphatase 2 (Homo sapiens, UniProt P30305); experiment: Uncompetitive inhibition of N-terminal His6-tagged human CDC25B (377 to 550 residues) expressed in Escherichia coli BL21(DE3) cells using OMFP as substrate by double reciprocal Lineweaver-Burk plot analysis; method in brief: as §2
T3 sequence (P30305 whole entry): T1 sequence (whole entry)

A-375 [8] = experiment: Induction of cell cycle arrest in human A375 cells assessed as decrease in accumulation at G0/G1 phase at 10 uM after 8 hrs by propidium iodide staining based flow cytometric method; format: functional; method in brief: as §3
A2058 [9] = experiment: Induction of cell cycle arrest in human A2058 cells assessed as decrease in accumulation at G0/G1 phase at 10 uM after 8 hrs by propidium iodide staining based flow cytometric method; format: functional; method in brief: as §3
hTERT-BJ = experiment: Cytotoxicity against human BJ-5ta cells at 10 uM measured up to 72 hrs by MTT assay; format: cell-based; method in brief: as §1
A2058 [10] = experiment: Cytotoxicity against human A2058 cells at 50 uM after 24 hrs by MTT assay; format: functional, cell-based; method in brief: as §1

- inhibition [2]: Active
- Ki [3]: 1.9 µM
- Ki [7]: 8.5 µM
SMILES: CCOC(=O)c1cccc(Nc2cc(OC)cc3ccccc23)c1
- Activity (A2058 [1]): Active
- Activity (A-375 [4]): Active
- Activity (A-375 [5]): inactive
- Activity (A2058 [6]): Active
- Activity (A-375 [8]): Active
- Activity (A2058 [9]): Active
- Activity (hTERT-BJ): Non-Toxic
- Activity (A2058 [10]): Active
